Key:
921 = assay: Antiproliferative activity against human 92.1 cells assessed as inhibition of cell growth at 5 to 15 uM by CCK8 assay; type: functional, cell-based; conditions: dose 5-15 µM, time 24-96 hrs, TDE = time-dependent effect
GNAQ/GNA11 = target: T1, GNAQ/GNA11 (Homo sapiens, UniProt P50148+P29992); assay: Binding affinity to Galphaq/11 (unknown origin) expressed in HEK293 cells cotransfected with AT1R/Galphaq-RLuc8/ Ggamma2-venus/Gbeta1 assessed as inhibition of Ang-II induced-BRET signal preincubated for 1 hr followed by Ang-II addition by BRET assay; type: cell-based
T1 sequence (P50148 whole entry): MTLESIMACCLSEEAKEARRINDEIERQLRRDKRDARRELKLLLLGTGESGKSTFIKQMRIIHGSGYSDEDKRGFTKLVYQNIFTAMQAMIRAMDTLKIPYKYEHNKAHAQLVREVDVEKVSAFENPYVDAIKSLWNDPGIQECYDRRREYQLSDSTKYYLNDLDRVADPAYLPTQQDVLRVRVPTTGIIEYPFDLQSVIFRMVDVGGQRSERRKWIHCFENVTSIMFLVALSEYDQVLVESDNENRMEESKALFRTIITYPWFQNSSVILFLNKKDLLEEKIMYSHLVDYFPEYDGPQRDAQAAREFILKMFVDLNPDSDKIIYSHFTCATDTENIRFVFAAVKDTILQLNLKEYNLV
T1 sequence (P29992 whole entry): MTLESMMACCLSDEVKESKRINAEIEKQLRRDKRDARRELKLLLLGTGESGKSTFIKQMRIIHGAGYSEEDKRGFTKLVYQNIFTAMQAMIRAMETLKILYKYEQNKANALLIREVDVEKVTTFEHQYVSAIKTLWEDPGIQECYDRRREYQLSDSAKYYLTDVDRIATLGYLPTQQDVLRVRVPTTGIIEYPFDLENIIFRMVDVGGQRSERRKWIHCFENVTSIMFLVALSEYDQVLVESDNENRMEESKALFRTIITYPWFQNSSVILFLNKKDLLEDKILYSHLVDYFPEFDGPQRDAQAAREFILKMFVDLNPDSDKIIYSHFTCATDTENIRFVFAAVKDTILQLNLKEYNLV
Method in brief: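 HEK293 cells transiently transfected with AT₁R, Gαq-RLuc8, Gγ2-Venus and untagged Gβ1. Replated 24 h later, washed with HBS, starved 10 min, then pretreated with compound for 1 h at 37 °C. AngII added, followed by coelenterazine. BRET ratio taken as Venus emission (520−570 nm) over RLuc8 emission (370−480 nm). Mean ± SD, n = 3.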

[1] = Antitumor activity against human MP41 cells xenografted in nude BALB/c mouse assessed as tumor growth inhibition at 30 mg/kg, ip administered for once daily for 21 days and measured every 3 days; type: functional; conditions: 504 h, time 21 day, read-out: TGI
Method in brief: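 MP41 tumours were passaged subcutaneously mouse-to-mouse in nude BALB/c mice (6−8 weeks, 20−25 g). Tertiary recipients randomized, n = 8/group, given 10 or 30 (mg/kg)/d ip or vehicle for 21 days. Tumour size (V = A × B² × π/6, caliper) and body weight taken every 3 days; tumours excised and weighed on day 22. TGI computed versus the vehicle group.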

[2] = Toxicity in nude BALB/c mouse xenografted with human MP41 cells assessed as morphological changes in spleen tissue at 10 to 30 mg/kg, ip administered once daily for 21 days and measured every 3 days by HE staining based assay; type: organism-based; conditions: in vivo, 504 h, dose 10-30 mg/kg, time 21 day
Method in brief: (§1)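 Nude BALB/c mice bearing serially passaged MP41 tumour slices (tertiary recipients, n = 8/group, randomized) dosed ip daily for 21 days at 10 or 30 mg/kg/d or vehicle. Body weight monitored every 3 days. Tissues collected at sacrifice, fixed in 4% paraformaldehyde 24 h, paraffin-embedded, H&E stained, viewed at ×100.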

[3] = Toxicity in nude BALB/c mouse xenografted with human MP41 cells assessed as morphological changes in kidney tissue at 10 to 30 mg/kg, ip administered once daily for 21 days and measured every 3 days by HE staining based assay; type: organism-based; conditions: in vivo, 504 h, dose 10-30 mg/kg, time 21 day; method in brief: as §1
[4] = Tmax in ICR mouse at 10 mg/kg, iv measured upto 24 hrs by LC-MS/MS analysis; type: ADME, organism-based; conditions: in vivo
Method in brief: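 Single-dose PK in male ICR mice (n = 6): 10 mg/kg iv or 30 mg/kg po, vehicle 5% DMSO/95% saline. Blood (30 μL) by catheter at 0, 5, 15, 30 min and 1, 2, 4, 6, 8, 24 h; plasma by centrifugation, stored −80 °C, measured by LC–MS/MS. Parameters from noncompartmental analysis, mean SD.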

IC50 (GNAQ/GNA11): 55.2 µM | Tmax [4]: 4.8 min
Structure (SMILES): CC[C@@H](C)[C@H](N)C(=O)N1CCn2cc(-c3ccccc3)nc2[C@@H]1CC1CCCCC1
Activity 921: Tde | inhibition in vivo at 30 mg/kg [1]: 99% | Activity [2]: Non-Toxic | Activity [3]: Non-Toxic

— ChEMBL document CHEMBL4808167, “Design, Synthesis, and Evaluation of Small Molecule Gαq/11 Protein Inhibitors for the Treatment of Uveal Melanoma” (J Med Chem, 2021)
